From ChEMBL document CHEMBL1139840, “Design and synthesis of glycoside inhibitors of glioma and melanoma growth” (2007)

Key:
[1] = Antimitotic activity against human U373 cells by [3H]thymidine incorporation assay; type: functional, U-373MG ATCC; settings: U373 MG, read-out: ID50 (the source's name)
C6 = assay: Antimitotic activity against rat C6 cells by [3H]thymidine incorporation assay; type: functional; settings: C6, 24 h, read-out: ID50 (the source's name)
Summary of the method: (§1)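 Cells seeded at 1 × 10⁴/well in DMEM with 10% FCS and left 6 h to attach, then serum-starved 36 h. Compounds added in DMEM with 1% FCS, in triplicate, for 24 h. A 6 h [³H]thymidine pulse (0.5 µCi/well) followed, then SDS lysis and scintillation counting. % inhibition was scaled between 10% FCS (high) and serum-free (low) controls. ID₅₀ came from sigmoidal fits of triplicate dose-response data.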

A-375 = assay: Antimitotic activity against human A375 cells by [3H]thymidine incorporation assay; type: functional; settings: A-375, 24 h, read-out: ID50 (the source's name); summary of the method: as §1
[2] = Antimitotic activity against rat stromal cells by [3H]thymidine incorporation assay; type: functional; settings: read-out: ID50 (the source's name)

Row | SMILES | IC50 [1] [µM] | IC50 (C6) [µM] | IC50 (A-375) [µM] | IC50 [2] [µM]
1 | CCCCCCCCCCCCCCCCO[C@H]1O[C@H](COCC(CO)(CO)COS(=O)(=O)O)[C@@H](O)[C@H](O)[C@H]1NC(=O)CCCC | 3.2 | 11 | 2.3 | –
2 | CC(=O)N[C@H]1[C@@H](OCCCCc2ccccc2)O[C@H](CO)[C@@H](O)[C@@H]1O | > 50 | > 50 | > 50 | –
3 | CCCCCCCCO[C@H]1O[C@H](CO)[C@@H](O)[C@H](O)[C@H]1NC(C)=O | > 50 | > 50 | > 50 | –
4 | CC(=O)N[C@H]1[C@@H](OCc2ccccc2)O[C@H](CO)[C@@H](O)[C@@H]1O | > 50 | > 50 | > 50 | –
5 | CCCCC(=O)N[C@H]1[C@@H](OCCc2ccccc2)O[C@H](COCC(CO)(CO)COS(=O)(=O)O)[C@@H](O)[C@@H]1O | 6.7 | 8.6 | 9.3 | –
6 | CCCCCCCCCCCCCCCCO[C@H]1O[C@H](CO)[C@@H](O)[C@H](O)[C@H]1NC(C)=O | > 50 | 13 | 29.3 | –
7 | CCCCCCCCO[C@H]1O[C@H](CO)[C@@H](O)[C@H](O)[C@H]1NC(=O)c1ccccc1 | > 50 | > 50 | > 50 | –
8 | CCCCCCCCCCCCCCCCO[C@H]1O[C@H](COCC(O)CO)[C@@H](O)[C@H](O)[C@H]1NC(=O)CCCC (stereo not given in full) | 4.6 | – | 3 | –
9 | CCCCCCCCCCCCCCCCO[C@H]1O[C@H](COCC(CO)(CO)CO)[C@@H](O)[C@H](O)[C@H]1NC(=O)CCCC | 27.3 | 18.3 | 17 | –
10 | CCCCCCCCCCCCCCCCO[C@H]1O[C@H](COC[C@H](O)CO)[C@@H](O)[C@H](O)[C@H]1NC(=O)CCCC | 4.9 | – | 2.2 | –
11 | C=CCCC(=O)N[C@H]1[C@@H](OCCCCCCCCCCCCCCCC)O[C@H](CO)[C@@H](O)[C@@H]1O | > 50 | > 50 | > 50 | –
12 | CCCCCCCC/C=C\CCCCCCCC(=O)N[C@H]1[C@@H](OCCCCCCCC)O[C@H](CO)[C@@H](O)[C@@H]1O | 13.3 | 12 | 6 | –
13 | C=CCCC(=O)N[C@H]1[C@@H](OCCc2ccccc2)O[C@H](COS(=O)(=O)O)[C@@H](O)[C@@H]1O | > 50 | > 50 | > 50 | –
14 | C=CCCC(=O)N[C@H]1[C@@H](OCCc2ccccc2)O[C@H](CO)[C@@H](O)[C@@H]1OS(=O)(=O)O | > 50 | > 50 | > 50 | –
15 | C=CCCC(=O)N[C@H]1[C@@H](OCCCCCCCCCCCCCCCC)O[C@H](CO)[C@@H](O)[C@@H]1OS(=O)(=O)O | 33 | 22.6 | 7.2 | –
16 | CCCCCCCC/C=C\CCCCCCCCO[C@H]1O[C@H](COS(=O)(=O)O)[C@@H](O)[C@H](O)[C@H]1NC(C)=O | 13 | 13 | 0.6 | 40
17 | CCCCCCCC/C=C\CCCCCCCC(=O)N[C@H]1[C@@H](OCCCCCCCC)O[C@H](COCC(CO)(CO)CO)[C@@H](O)[C@@H]1O | 20.6 | 11.9 | 13.3 | –
18 | CC(=O)N[C@H]1[C@@H](OCCc2ccccc2)O[C@H](CO)[C@@H](O)[C@@H]1O | > 50 | > 50 | > 50 | –
19 | CCCCCCCC/C=C\CCCCCCCC(=O)N[C@H]1[C@@H](OCCCCCCCC)O[C@H](CO)[C@@H](O)[C@@H]1OS(=O)(=O)O | 15.6 | 5.4 | 16 | –
20 | CCCCCCCC/C=C\CCCCCCCC(=O)N[C@H]1[C@@H](OCCCCCCCC)O[C@H](COS(=O)(=O)O)[C@@H](O)[C@@H]1O | 12.6 | 5.6 | 15.6 | –
21 | CCCCCCCCCCCCCCCCO[C@H]1O[C@H](COC[C@@H](O)CO)[C@@H](O)[C@H](O)[C@H]1NC(=O)CCCC | 5.6 | – | 3.4 | –
22 | CCCCC(=O)N[C@H]1[C@@H](OCCc2ccccc2)O[C@H](COCC(CO)(CO)CO)[C@@H](O)[C@@H]1O | > 50 | > 50 | > 50 | –
23 | CCCCCCCC/C=C\CCCCCCCCO[C@H]1O[C@H](CO)[C@@H](O)[C@H](O)[C@H]1NC(C)=O | 4.6 | 1.3 | 4.8 | 10
24 | CCCCCCCC/C=C\CCCCCCCCO[C@H]1O[C@H](CO)[C@@H](O)[C@H](OS(=O)(=O)O)[C@H]1NC(C)=O | 9.6 | 12.3 | 2.1 | –
25 | C=CCCC(=O)N[C@H]1[C@@H](OCCc2ccccc2)O[C@H](CO)[C@@H](O)[C@@H]1O | > 50 | > 50 | > 50 | –
26 | CCCCC(=O)N[C@H]1[C@@H](OCCc2ccccc2)O[C@H](COCC(O)CO)[C@@H](O)[C@@H]1O (mixture of isomers) | > 50 | > 50 | > 50 | –
27 | CCCCCCCCCCCCCCCCO[C@H]1O[C@H](COCC(O)CO)[C@@H](O)[C@H](O)[C@H]1NC(=O)CCCCCCCCCCCCCCC (mixture of isomers) | 3.3 | 2.6 | 9.3 | –
